≈ marks a conversion by molar mass, not a printed value.
Legend:
Nakaseomyces glabratus = experiment: Antifungal activity against Candida glabrata ATCC 90030 at 200 ug/ml by agar tube dilution test; assay type: functional
Microsporum canis = experiment: Antifungal activity against Microsporum canis ATCC 9865 at 200 ug/ml by agar tube dilution test; assay type: functional
Fusarium solani = experiment: Antifungal activity against Fusarium solani ATCC 11712 at 200 ug/ml by agar tube dilution test; assay type: functional
Candida albicans = experiment: Antifungal activity against Candida albicans ATCC 2192 at 200 ug/ml by agar tube dilution test; assay type: functional
Trichophyton longifusum = experiment: Antifungal activity against Trichophyton longifusum ATCC 22397 at 200 ug/ml by agar tube dilution test; assay type: functional
Aspergillus flavus = experiment: Antifungal activity against Aspergillus flavus ATCC 1030 at 200 ug/ml by agar tube dilution test; assay type: functional
Leishmania major = experiment: Antileishmanial activity against Leishmania major MHOM/PK/88/DESTO promastigotes by alamar blue assay; assay type: functional, organism-based
[1] = Toxicity against Artemia salina nauplii larvae; assay type: organism-based; details: in vivo, read-out: LD50 (the source's name)
Summary of the method: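 Brine shrimp lethality bioassay. LD50 was derived from the mortality data by Finney's probit analysis.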

Pseudomonas aeruginosa = experiment: Antibacterial activity against Pseudomonas aeruginosa ATCC 10145 […] by agar well-diffusion method; assay type: functional
Summary of the method: (§1)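 Test compounds dissolved in DMSO at 1 mg mL-1 and applied in agar wells; imipenem reference at 10 mg/disc. Inhibition zone diameter was read and graded as 3-6 mm non-significant, 7-9 mm low, 10-12 mm good, and >12 mm significant.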

Bacillus subtilis = experiment: Antibacterial activity against Bacillus subtilis ATCC 11774 […] by agar well-diffusion method; assay type: functional; summary of the method: as §1
Staphylococcus aureus = experiment: Antibacterial activity against Staphylococcus aureus ATCC 25923 […] by agar well-diffusion method; assay type: functional; summary of the method: as §1
Escherichia coli = experiment: Antibacterial activity against Escherichia coli ATCC 11229 […] by agar well-diffusion method; assay type: functional; summary of the method: as §1
Salmonella enterica = experiment: Antibacterial activity against Salmonella typhi ATCC 10749 at 10 mg/disk by agar well-diffusion method; assay type: functional, Salmonella enterica subsp. enterica serovar Typhi
Summary of the method: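 Agar well-diffusion assay with compounds at 1 mg mL-1 in DMSO. Imipenem served as the reference disc. The read-out is the inhibition zone diameter in mm, graded as 3-6 non-significant, 7-9 low, 10-12 good and >12 significant.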

Shigella flexneri = experiment: Antibacterial activity against Shigella flexneri ATCC 10782 […] by agar well-diffusion method; assay type: functional; summary of the method: as §1

O=CN/N=C/c1ccccc1O
inhibition at 200 µg/mL (Nakaseomyces glabratus): 0%
inhibition at 200 µg/mL (Microsporum canis): 0%
inhibition at 200 µg/mL (Fusarium solani): 0%
inhibition at 200 µg/mL (Candida albicans): 0%
inhibition at 200 µg/mL (Trichophyton longifusum): 0%
inhibition at 200 µg/mL (Aspergillus flavus): 40%
IC50 (Leishmania major): 24 µg/mL (≈ 146 µM)

COc1cc([C@@H]2c3cc4c(cc3[C@@H](O[C@@H]3O[C@@H]5CO[C@@H](C)O[C@H]5[C@H](O)[C@H]3O)[C@H]3COC(=O)[C@H]23)OCO4)cc(OC)c1O [ETOPOSIDE]
LC50 [1]: 7.46 µg/mL (≈ 12.7 µM)

C[C@@H](O)[C@H]1C(=O)N2C(C(=O)O)=C(SCCNC=N)C[C@H]12 [IMIPENEM ANHYDROUS]
diameter of the inhibition zone (DIZ) (Pseudomonas aeruginosa): 32 mm
diameter of the inhibition zone (DIZ) (Bacillus subtilis): 37 mm
diameter of the inhibition zone (DIZ) (Staphylococcus aureus): 26 mm
diameter of the inhibition zone (DIZ) (Escherichia coli): 30 mm
diameter of the inhibition zone (DIZ) (Salmonella enterica): 30 mm
diameter of the inhibition zone (DIZ) (Shigella flexneri): 36 mm
